Results published in ChEMBL document CHEMBL4261634, “Design and optimization of 2,3-dihydrobenzo[b][1,4]dioxine propanoic acids as novel GPR40 agonists with improved pharmacokinetic and safety profiles” (Bioorg Med Chem, 2018).
pEC50, pIC50: −log10 of the molar value. Calls of active or inactive are those of the source. No cut-off for these calls is given here.

Assays:
[1] = target: T1, Free fatty acid receptor 1 (Homo sapiens, UniProt O14842); test: Agonist activity at human GPR40 expressed in human HEK293 cells assessed as increase in intracellular calcium flux after 10 mins by fluorescence assay; type: functional, cell-based
How it was run: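 Human GPR40 activity read by calcium mobilization to give EC50. Mean ± SD, n = 3.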

[2] = target: T1, Free fatty acid receptor 1; test: Agonist activity at human GPR40 expressed in human HEK293 cells assessed as increase in intracellular calcium flux after 10 mins by fluorescence assay relative to linoleic acid; type: functional, cell-based
How it was run: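 Human GPR40 activity read by calcium mobilization to give EC50. Emax expressed relative to linoleic acid as 100%. Mean ± SD, n = 3.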

[3] = Cmax in Sprague-Dawley rat at 10 mg/kg, po by LC-ESI-MS analysis; type: ADME, organism-based; design: dose 10 mg/kg, route oral; conditions: in vivo
How it was run: (§1)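 SD rats dosed orally (3 or 10 mg/kg) or by intravenous injection (1 mg/kg). Plasma PK parameters derived per route: Cmax, AUC0-t, Tmax, t1/2 and F after oral dosing; CL, AUC0-t, MRT, t1/2 and Vdss after iv dosing. Mean ± SD from three independent experiments (n = 3).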

Rattus norvegicus [4] = test: Antidiabetic activity in Sprague-Dawley rat assessed as reduction in blood glucose AUC (0 to 60 mins) at 10 to 20 mg/kg, po administered 60 mins prior to glucose challenge by OGTT; type: functional, organism-based
How it was run: (§2)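 OGTT in SD rats: compound given orally 60 min before a 3.0 g/kg glucose challenge. Blood glucose followed over time, and AUC0-60min or AUC0-120min calculated versus vehicle group. Mean ± SD, n = 8.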

Rattus norvegicus [5] = test: Antidiabetic activity in Sprague-Dawley rat assessed as reduction in blood glucose AUC (0 to 120 mins) at 10 to 20 mg/kg, po administered 60 mins prior to glucose challenge by OGTT; type: functional, organism-based; how it was run: as §2
[6] = Tmax in Sprague-Dawley rat at 10 mg/kg, po by LC-ESI-MS analysis; type: ADME, organism-based; conditions: in vivo; how it was run: as §1
[7] = AUC (0 to t) in Sprague-Dawley rat at 10 mg/kg, po by LC-ESI-MS analysis; type: ADME, organism-based; conditions: in vivo; how it was run: as §1
Rattus norvegicus [8] = test: Antidiabetic activity in Sprague-Dawley rat assessed as reduction in blood glucose excursion at 10 to 20 mg/kg, po administered 60 mins prior to glucose challenge by OGTT; type: functional, organism-based; how it was run: as §2
[9] = Elimination half life in Sprague-Dawley rat at 10 mg/kg, po by LC-ESI-MS analysis; type: ADME, organism-based; conditions: in vivo, read-out: beta t1/2 (converted); how it was run: as §1
Rattus norvegicus [10] = test: Antidiabetic activity in Sprague-Dawley rat assessed as reduction in blood glucose AUC (0 to 60 mins) at 10 mg/kg, po administered 60 mins prior to glucose challenge by OGTT; type: functional, organism-based; how it was run: as §2
[11] = target: T2, Solute carrier organic anion transporter family member 1B1 (Homo sapiens, UniProt Q9Y6L6); test: Inhibition of human […]
T2 sequence (Q9Y6L6 whole entry): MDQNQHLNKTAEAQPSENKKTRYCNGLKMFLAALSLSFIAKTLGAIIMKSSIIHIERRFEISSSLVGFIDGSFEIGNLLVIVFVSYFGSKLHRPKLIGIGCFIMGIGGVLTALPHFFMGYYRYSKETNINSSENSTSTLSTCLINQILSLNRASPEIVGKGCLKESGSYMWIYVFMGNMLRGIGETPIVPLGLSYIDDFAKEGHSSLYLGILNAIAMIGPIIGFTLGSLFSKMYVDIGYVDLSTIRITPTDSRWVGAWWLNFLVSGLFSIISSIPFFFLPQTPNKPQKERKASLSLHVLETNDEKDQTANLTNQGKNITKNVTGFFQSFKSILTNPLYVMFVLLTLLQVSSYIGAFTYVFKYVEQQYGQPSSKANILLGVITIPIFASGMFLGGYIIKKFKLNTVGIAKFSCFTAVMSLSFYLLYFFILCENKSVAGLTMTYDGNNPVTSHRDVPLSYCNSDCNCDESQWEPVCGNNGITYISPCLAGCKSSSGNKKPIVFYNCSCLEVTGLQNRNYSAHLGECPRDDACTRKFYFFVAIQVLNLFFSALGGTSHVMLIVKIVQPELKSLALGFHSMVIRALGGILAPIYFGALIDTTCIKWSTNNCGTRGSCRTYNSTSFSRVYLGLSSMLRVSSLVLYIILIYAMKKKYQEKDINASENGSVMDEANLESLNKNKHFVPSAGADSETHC

[12] = target: ATP-binding cassette sub-family C member 2 (Homo sapiens, UniProt Q92887); test: Inhibition of human MRP2
Rattus norvegicus [13] = test: Antidiabetic activity in Sprague-Dawley rat assessed as reduction in blood glucose AUC (0 to 120 mins) at 10 mg/kg, po administered 60 mins prior to glucose challenge by OGTT; type: functional, organism-based; how it was run: as §2
[14] = target: T3, Solute carrier organic anion transporter family member 1B3 (Homo sapiens, UniProt Q9NPD5); test: Inhibition of human OATP1B3; type: ADME
T3 sequence (Q9NPD5 whole entry): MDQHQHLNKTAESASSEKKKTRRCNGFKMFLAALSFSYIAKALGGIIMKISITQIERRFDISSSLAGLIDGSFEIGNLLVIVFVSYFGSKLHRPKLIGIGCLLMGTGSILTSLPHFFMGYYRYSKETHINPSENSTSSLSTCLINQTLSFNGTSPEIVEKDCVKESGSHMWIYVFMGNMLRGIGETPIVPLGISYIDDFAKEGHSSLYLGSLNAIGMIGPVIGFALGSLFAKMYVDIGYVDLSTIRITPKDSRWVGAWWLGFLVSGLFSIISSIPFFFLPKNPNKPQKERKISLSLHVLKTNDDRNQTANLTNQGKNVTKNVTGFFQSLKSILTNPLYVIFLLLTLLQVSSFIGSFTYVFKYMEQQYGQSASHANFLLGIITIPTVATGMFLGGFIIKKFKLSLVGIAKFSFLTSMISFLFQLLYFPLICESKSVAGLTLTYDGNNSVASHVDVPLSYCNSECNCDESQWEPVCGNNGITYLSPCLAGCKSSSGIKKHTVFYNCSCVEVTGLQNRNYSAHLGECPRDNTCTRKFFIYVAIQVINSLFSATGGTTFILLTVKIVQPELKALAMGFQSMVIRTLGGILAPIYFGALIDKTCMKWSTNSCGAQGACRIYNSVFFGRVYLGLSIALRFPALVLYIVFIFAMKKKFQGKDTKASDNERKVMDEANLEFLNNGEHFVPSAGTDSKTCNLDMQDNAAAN

Hepatocyte = test: Toxicity in sandwich-cultured Sprague-Dawley rat hepatocytes assessed as inhibition of hepatobiliary transport by measuring biliary excretion index at 20 to 40 uM after 15 mins in presence of d8-TCA by LC-MS/MS analysis; type: cell-based; conditions: 0.25 h
How it was run: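 Sandwich-cultured rat hepatocytes incubated with compound and d8-TCA in standard (Ca2+-containing) or Ca2+-free buffer. Cellular d8-TCA measured, and the biliary excretion index calculated as the fraction of accumulated bile acid excreted into bile. Mean of three independent experiments.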

Rattus norvegicus [15] = test: Antidiabetic activity in Sprague-Dawley rat assessed as reduction in blood glucose excursion at 10 mg/kg, po administered 60 mins prior to glucose challenge by OGTT; type: functional, organism-based; how it was run: as §2

T1 sequence (O14842 whole entry): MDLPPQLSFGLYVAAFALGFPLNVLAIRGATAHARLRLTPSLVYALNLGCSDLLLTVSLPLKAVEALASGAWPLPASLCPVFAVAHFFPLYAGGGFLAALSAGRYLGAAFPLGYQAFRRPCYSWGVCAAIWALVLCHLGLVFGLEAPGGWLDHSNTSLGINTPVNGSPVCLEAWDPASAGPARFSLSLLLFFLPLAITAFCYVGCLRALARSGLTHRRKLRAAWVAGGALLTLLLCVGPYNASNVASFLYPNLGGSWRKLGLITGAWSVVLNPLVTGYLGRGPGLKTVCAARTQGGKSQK
Sequence of ATP-binding cassette sub-family C member 2 (Q92887 whole entry): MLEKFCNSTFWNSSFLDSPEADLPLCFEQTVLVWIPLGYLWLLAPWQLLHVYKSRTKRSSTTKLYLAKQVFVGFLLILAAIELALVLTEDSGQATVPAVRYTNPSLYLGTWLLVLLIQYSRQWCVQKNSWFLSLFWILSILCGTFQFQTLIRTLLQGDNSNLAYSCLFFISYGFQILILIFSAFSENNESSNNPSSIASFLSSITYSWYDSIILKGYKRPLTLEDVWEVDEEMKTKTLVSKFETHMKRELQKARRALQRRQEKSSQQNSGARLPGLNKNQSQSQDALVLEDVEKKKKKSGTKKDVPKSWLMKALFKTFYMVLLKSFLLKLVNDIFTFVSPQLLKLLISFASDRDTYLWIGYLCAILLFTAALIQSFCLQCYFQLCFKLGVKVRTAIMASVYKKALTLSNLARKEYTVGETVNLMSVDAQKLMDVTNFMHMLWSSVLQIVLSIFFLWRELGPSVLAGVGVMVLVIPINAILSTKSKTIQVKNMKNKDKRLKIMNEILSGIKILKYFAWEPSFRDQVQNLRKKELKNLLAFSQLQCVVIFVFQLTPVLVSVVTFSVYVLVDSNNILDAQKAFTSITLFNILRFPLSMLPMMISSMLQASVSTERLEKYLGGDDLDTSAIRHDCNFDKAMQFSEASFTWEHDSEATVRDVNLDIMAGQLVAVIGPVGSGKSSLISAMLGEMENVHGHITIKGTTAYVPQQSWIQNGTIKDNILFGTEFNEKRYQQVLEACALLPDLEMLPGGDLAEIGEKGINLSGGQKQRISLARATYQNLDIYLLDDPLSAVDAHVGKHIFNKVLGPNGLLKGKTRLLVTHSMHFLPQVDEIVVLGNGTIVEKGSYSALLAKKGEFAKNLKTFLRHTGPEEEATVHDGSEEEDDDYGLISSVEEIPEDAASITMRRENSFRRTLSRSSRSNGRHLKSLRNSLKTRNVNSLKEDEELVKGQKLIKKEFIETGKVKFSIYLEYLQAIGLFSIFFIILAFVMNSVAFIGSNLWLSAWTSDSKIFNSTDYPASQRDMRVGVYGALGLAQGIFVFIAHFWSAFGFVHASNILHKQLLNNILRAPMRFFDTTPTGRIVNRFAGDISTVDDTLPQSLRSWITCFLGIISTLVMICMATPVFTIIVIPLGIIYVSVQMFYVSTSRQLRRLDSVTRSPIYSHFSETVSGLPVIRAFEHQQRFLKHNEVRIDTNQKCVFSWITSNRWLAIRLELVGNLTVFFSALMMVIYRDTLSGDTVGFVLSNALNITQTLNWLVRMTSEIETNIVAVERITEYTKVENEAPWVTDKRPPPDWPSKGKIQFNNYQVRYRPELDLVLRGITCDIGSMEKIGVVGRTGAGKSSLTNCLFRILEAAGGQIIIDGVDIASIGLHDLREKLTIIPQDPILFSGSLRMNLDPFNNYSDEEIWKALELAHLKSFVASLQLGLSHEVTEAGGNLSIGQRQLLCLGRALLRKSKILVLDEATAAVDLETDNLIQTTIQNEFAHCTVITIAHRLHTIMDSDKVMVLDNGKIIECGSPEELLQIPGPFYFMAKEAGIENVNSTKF

pEC50 [1]	Emax [2]	Compound	further results
6.77	81%	CC#C[C@@H](CC(=O)O)c1ccc(OC[C@H]2COc3c(Cl)cccc3O2)cc1	
< 4.52	42%	CC#C[C@@H](CC(=O)O)c1ccc(OC[C@H]2COc3ccc(CO)cc3O2)cc1	
< 4.52	51%	CC#C[C@@H](CC(=O)O)c1ccc(OC[C@H]2COc3ccc(C(C)=O)cc3O2)cc1	
6.82	33%	CC#C[C@@H](CC(=O)O)c1ccc(OC[C@H]2COc3cc(Cl)c(Cl)cc3O2)cc1	
5.99	63%	O=C(O)CC(c1ccc(OCC2COc3ccc(Cl)cc3O2)cc1)c1cnco1 (centres undefined)	
5.30	41%	CC#C[C@H](CC(=O)O)c1ccc(OC[C@@H]2COc3ccc(Cl)cc3O2)cc1	
6.68	86%	CC#C[C@@H](CC(=O)O)c1ccc(OC[C@H]2COc3ccc(F)cc3O2)cc1	
5.47	47%	CC#C[C@H](CC(=O)O)c1ccc(OC[C@H]2COc3ccc(Cl)cc3O2)cc1	
5.68	58%	COc1ccc2c(c1)OC(COc1ccc(CCC(=O)O)c(F)c1)CC2 (centres undefined)	
6.89	91%	CC#C[C@@H](CC(=O)O)c1ccc(OC[C@H]2COc3ccc(OC)cc3O2)cc1	
6.92	78%	CC#C[C@@H](CC(=O)O)c1ccc(OC[C@H]2COc3ccc(C)cc3O2)cc1	Cmax [3]: 23700 ng/mL; Activity (Rattus norvegicus [4]): Active; Activity (Rattus norvegicus [5]): Active; Tmax [6]: 0.417 h; AUC(0-t) [7]: 65.2 µg·h/mL; Activity (Rattus norvegicus [8]): Active; half-life [9]: 1.79 h
5.23	68%	Cn1ccnc1C(CC(=O)O)c1ccc(OCC2COc3ccc(Cl)cc3O2)cc1 (centres undefined)	
5.65	81%	O=C(O)CCc1ccc(OCC2COc3ccc(Br)cc3O2)cc1F (centres undefined)	
5.41	70%	Cn1nncc1C(CC(=O)O)c1ccc(OCC2COc3ccc(Cl)cc3O2)cc1 (centres undefined)	
5.32		CCCCC/C=C\C/C=C\CCCCCCCC(=O)O [LINOLEIC ACID]	
5.37	83%	O=C(O)CC(c1ccc(F)cc1)c1ccc(OCC2COc3ccc(Cl)cc3O2)cc1 (centres undefined)	
5.68	60%	CC#C[C@@H](CC(=O)O)c1ccc(OC[C@H]2COc3ccc(C#N)cc3O2)cc1	
6.01	67%	O=C(O)CCc1ccc(OCC2COc3cc(Br)ccc3O2)cc1F (centres undefined)	
5.09	66%	O=C(O)CC1(c2ccc(OCC3COc4ccc(Cl)cc4O3)cc2)COC1 (centres undefined)	
5.63	36%	COCCOc1ccc2c(c1)OC(COc1ccc(CCC(=O)O)c(F)c1)CC2 (centres undefined)	
5.51	62%	Cn1cncc1C(CC(=O)O)c1ccc(OCC2COc3ccc(Cl)cc3O2)cc1 (centres undefined)	

pEC50 [1]	Emax [2]	Compound	further results
< 4.52	32%	CC#C[C@@H](CC(=O)O)c1ccc(OC[C@H]2COc3ccc(C(=O)N(C)C)cc3O2)cc1	
6.08	50%	O=C(O)CCc1ccc(OCC2COc3ccc(Cl)cc3O2)cc1F (centres undefined)	
6.70	82%	CC#C[C@@H](CC(=O)O)c1ccc(OC[C@H]2COc3cc(Br)c(Cl)cc3O2)cc1	
6.68	46%	CC#C[C@@H](CC(=O)O)c1ccc(OC[C@H]2COc3cc(F)c(Cl)cc3O2)cc1	
7.00	104%	CC#CC(CC(=O)O)c1ccc(OCC2COc3ccc(Cl)cc3O2)cc1 (centres undefined)	
5.93	62%	O=C(O)CC(c1ccncc1)c1ccc(OCC2COc3ccc(Cl)cc3O2)cc1 (centres undefined)	
6.96	80%	CC#C[C@@H](CC(=O)O)c1ccc(OC[C@H]2COc3cc(Cl)ccc3O2)cc1	
5.83	80%	COc1ccc2c(c1)OC(COc1ccc(CCC(=O)O)c(F)c1)CO2 (centres undefined)	
6.28	95%	CC#C[C@@H](CC(=O)O)c1ccc(OC[C@H]2COc3cccc(Cl)c3O2)cc1	
6.59	65%	CC#C[C@@H](CC(=O)O)c1ccc(OC[C@@H]2COc3ccc(Cl)cc3O2)cc1	
4.87	69%	O=C(O)CCc1ccc(NCC2COc3ccc(Cl)cc3O2)cc1F (centres undefined)	
6.15	73%	CC#C[C@@H](CC(=O)O)c1ccc(OC[C@H]2COc3ccc(OC(F)(F)F)cc3O2)cc1	
< 4.30	33%	CC#C[C@@H](CC(=O)O)c1ccc(OC[C@H]2COc3ccc(C(=O)N4CCOCC4)cc3O2)cc1	
4.44	38%	CS(=O)(=O)CCCOc1ccc2c(c1)OC(COc1ccc(CCC(=O)O)c(F)c1)CC2 (centres undefined)	
6.55	90%	CC#C[C@@H](CC(=O)O)c1ccc(OC[C@H]2COc3ccc(OC(C)C)cc3O2)cc1	
6.19	46%	CCOC(CC(=O)O)c1ccc(OCC2COc3ccc(Cl)cc3O2)cc1 (centres undefined)	
6.68	69%	CC#C[C@@H](CC(=O)O)c1ccc(OC[C@H]2COc3ccc(Br)cc3O2)cc1	
7.05	70%	CC#C[C@@H](CC(=O)O)c1ccc(OC[C@H]2COc3ccccc3O2)cc1	Cmax [3]: 36700 ng/mL; Activity (Rattus norvegicus [4]): Active; Activity (Rattus norvegicus [5]): Active; Tmax [6]: 1.17 h; AUC(0-t) [7]: 275 µg·h/mL; Activity (Rattus norvegicus [8]): Active; half-life [9]: 3.14 h
		Cc1cc(OCCCS(C)(=O)=O)cc(C)c1-c1cccc(COc2ccc3c(c2)OC[C@H]3CC(=O)O)c1	Activity (Rattus norvegicus [10]): Active; Cmax [3]: 19400 ng/mL; pIC50 [11]: 5.64; pIC50 [12]: 5.62; Activity (Rattus norvegicus [13]): Active; pIC50 [14]: 4.95; Tmax [6]: 3.5 h; AUC(0-t) [7]: 137 µg·h/mL; Activity (Hepatocyte): Toxic; Activity (Rattus norvegicus [15]): Active; half-life [9]: 3.94 h
4.57	55%	CC#C[C@@H](CC(=O)O)c1ccc(OC[C@H]2COc3ccc(S(C)(=O)=O)cc3O2)cc1	
